Laboratory results published in PMC7318068 (ACS Central Science, 2020).

How the values were obtained:
MDA-MB-468 cells [1] = assay: Cell viability assay for combinatorial effect of AZ-82 and MK-FNE or MK-2206; format: cell-based; conditions: 72 hours
Halo-Akt3(wt) = Halo-Akt3(wt) (Homo sapiens, UniProt Q9Y243); format: cell-based; conditions: 5 μM
Halo-Akt3(C119S) = Halo-Akt3(C119S) (Homo sapiens, UniProt Q9Y243, C119S); format: cell-based; conditions: 5 μM, 48 h, then withdrawal
In short: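 HEK293T cells co-expressing the AktAR ratiometric-FRET reporter and Halo-Akt3(C119S) were exposed to test compound (5 μM) or DMSO for 24–48 h. They were then rinsed twice and recovered in drug-free media for 24 h. Akt kinase activity was imaged live by confocal ratiometric FRET with 458 nm argon-laser excitation at set times.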

[2] = system: Akt3(T305)-phosphorylation; assay: Halo-Akt3 phospho-T305 levels by western blot and ELISA; format: cell-based; conditions: saturating doses
[3] = system: T47D and T47D MK-2206-resistant cells; assay: Cell viability of T47D; format: cell-based; conditions: 72 h
MDA-MB-468 xenografts = assay: Drug efficacy test in MDA-MB-468 xenograft mouse model; format: in vivo, athymic nude mice; conditions: 200 mg/kg PO twice weekly
In short: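 Polyclonal MDA-MB-468 cells were injected into both flanks of female nude mice. From day 7, test compound (200 mg/kg) or vehicle DMSO was given by oral gavage twice weekly, 5 mice per group. Tumor volume was normalized to time zero and plotted against time. Growth rate was the linear-regression slope; groups were compared by two-tailed unpaired t-test.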

MDA-MB-468 cells [4] = assay: Drug effect persistence assay; format: cell-based; conditions: EC60 concentration 48 h, then 24 h recovery
Akt1, Akt2, Akt3 = conditions: cited from earlier work

Chain of Halo-Akt3(wt) (Q9Y243 whole entry): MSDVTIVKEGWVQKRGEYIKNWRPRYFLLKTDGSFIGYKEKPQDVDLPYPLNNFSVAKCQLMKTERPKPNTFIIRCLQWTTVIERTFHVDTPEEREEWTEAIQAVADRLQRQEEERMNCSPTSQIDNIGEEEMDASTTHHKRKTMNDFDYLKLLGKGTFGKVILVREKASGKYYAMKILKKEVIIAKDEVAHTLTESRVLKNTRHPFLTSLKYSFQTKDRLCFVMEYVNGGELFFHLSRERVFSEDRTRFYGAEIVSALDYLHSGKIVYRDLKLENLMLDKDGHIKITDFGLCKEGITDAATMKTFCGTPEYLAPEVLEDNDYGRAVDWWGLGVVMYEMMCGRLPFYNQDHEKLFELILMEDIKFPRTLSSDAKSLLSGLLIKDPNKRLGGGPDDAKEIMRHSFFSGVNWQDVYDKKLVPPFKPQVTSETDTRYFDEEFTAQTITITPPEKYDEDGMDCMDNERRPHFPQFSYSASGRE
Chain of Halo-Akt3(C119S) (Q9Y243 whole entry C119S): as the sequence (Q9Y243 whole entry) above, with C119S counted along it

| ratiometric-FRET signal (Akt activity) under treatment (Halo-Akt3(wt); 24 h, vs DMSO) | Akt3(wt) activity after 24 h withdrawal in drug-free media (Halo-Akt3(wt); 48 h, then withdrawal) | Akt3(C119S) activity after 24 h withdrawal in drug-free media (Halo-Akt3(C119S)) | Fold increase in resistance = EC50(MK-res)/EC50(wt) [3] [fold] | blood glucose levels (MDA-MB-468 xenografts; Day 21, 4 days after termination of dosing) | SMILES | effect on proliferation inhibition by MK-FNE or MK-2206 (MDA-MB-468 cells [1]) | Akt3(T305)-phosphorylation [2] | tumor-growth suppression overall (MDA-MB-468 xenografts; vs DMSO) [%] | slope (m) of fold change in tumor size vs day, linear regression (MDA-MB-468 xenografts; DMSO 0.0638 ± 0.0032) | regrowth after compound withdrawal (MDA-MB-468 cells [4]) | higher affinity for Akt1 than Akt3 (Akt1, Akt2, Akt3) [fold] | preference of Akt2 over Akt3 for binding (Akt1, Akt2, Akt3) |
| --- | --- | --- | --- | --- | --- | --- | --- | --- | --- | --- | --- | --- |
| – | – | – | – | – | CCCc1cc(C(=O)N[C@H](Cc2ccc(-c3cccc(OC(F)(F)F)c3)nc2)C(=O)N[C@@H]2CCNC2)sc1C [AZ82] | selectively promoted resistance to MK-FNE, but not MK-2206 | – | – | – | – | – | – |
| suppressed the ratiometric-FRET signal | kinase activity was restored | recovery to normal activity levels | 5 | elevated relative to MK-FNE-treated mice | NC1(c2ccc(-c3nc4ccn5c(=O)[nH]nc5c4cc3-c3ccccc3)cc2)CCC1 [MK-2206] | – | fully suppressed | 14 | 0.0547 ± 0.0018 | statistically significant regrowth was observed | ~100 | around 10 fold |
